{"source": "ChEMBL document CHEMBL1122411", "about": "(J Med Chem, 1983)", "key": {"Mus musculus [1]": {"organism": "Mus musculus", "assay": "Percentage increase in life span after 12-19 days", "type": "functional", "outline": "(§1)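 Male B6D2F1J mice (20–25 g), randomized after i.p. inoculation with 10^5 L1210 ascitic leukemia cells on day 0. Drug in water, pH 7.5–8.0, given i.p. on a q2d×5, qd×9 (from day 1) or b.i.d.×10 schedule; 5 mice per group. %ILS = [(T/C) − 1]100 from median survival days of treated versus control mice. Range is survival days.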"}, "Mus musculus [2]": {"system": "Mus musculus", "assay": "Toxicity in mice after 15-17 days at a dose of 0.5 mg/kg/day; value is 16/8", "type": "functional"}, "Mus musculus [3]": {"organism": "Mus musculus", "assay": "1Percentage increase in life span after 12-15 days", "type": "functional", "outline": "as §1"}, "Mus musculus [4]": {"organism": "Mus musculus", "assay": "Toxicity in mice after 17-22 days at a dose of; value is 20/9", "type": "functional"}, "Mus musculus [5]": {"system": "Mus musculus", "assay": "Weight change on day 7 in L1210 Lymphoid Leukemia in mice at a dose of 10 mg/kg/day (qd x5)", "type": "functional"}, "Mus musculus [6]": {"system": "Mus musculus", "assay": "Toxicity in mice after 14-18 days at a dose of 10 mg/kg/day; value is 17/9", "type": "functional"}, "Mus musculus [7]": {"system": "Mus musculus", "assay": "Weight change on day 7 in L1210 Lymphoid Leukemia in mice at a dose of 0.25 mg/kg/day (b.i.d. x10)", "type": "functional", "outline": "(§2)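 Male B6D2F₁J mice (20–25 g) bearing ip L1210 ascites (10⁵ cells, day 0) were used, 5 per group. Drug was given ip in water at pH 7.5–8.0 from day 1 on q2d×5, qd×9 or b.i.d.×10 schedules. Animals were weighed after 7 days and percent weight change recorded.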"}, "Mus musculus [8]": {"system": "Mus musculus", "assay": "Weight change on day 7 in L1210 Lymphoid Leukemia in mice at a dose of 0.5 mg/kg/day (b.i.d. x10)", "type": "functional", "outline": "as §2"}, "Mus musculus [9]": {"system": "Mus musculus", "assay": "Toxicity in mice after 14-18 days at a dose of 2 mg/kg/day; value is 16/9", "type": "functional"}, "Mus musculus [10]": {"organism": "Mus musculus", "assay": "Percentage increase in life span after 14-18d ays", "type": "functional", "outline": "as §1"}, "Mus musculus [11]": {"organism": "Mus musculus", "assay": "Percentage increase in life span after 11-22 days", "type": "functional", "outline": "as §1"}, "Mus musculus [12]": {"system": "Mus musculus", "assay": "Weight change on day 7 in L1210 Lymphoid Leukemia in mice at a dose of 6 mg/kg/day (qdX9)", "type": "functional", "outline": "(§3)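 Male B6D2F1J mice (20–25 g) were inoculated i.p. with 10⁵ L1210 ascites cells on day 0 and randomized into groups of 5. Drug in water at pH 7.5–8.0 was given i.p. daily for 9 days (qd×9) from day 1. Animals were weighed after 7 days, and the % body-weight change was recorded under a standard NCI protocol.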"}, "Mus musculus [13]": {"system": "Mus musculus", "assay": "Weight change on day 7 in L1210 Lymphoid Leukemia in mice at a dose of 15 mg/kg/day (qd x5)", "type": "functional", "details": "in the assay text read “q2dx5” for “qdx5”", "outline": "as §2"}, "Mus musculus [14]": {"system": "Mus musculus", "assay": "Toxicity in mice after 11-22 days at a dose of 6 mg/kg/day; value is 21/9", "type": "functional"}, "Mus musculus [15]": {"system": "Mus musculus", "assay": "Weight change on day 7 in L1210 Lymphoid Leukemia in mice at a dose of 0.75 mg/kg/day (b.i.d. x10)", "type": "functional", "outline": "as §2"}, "Mus musculus [16]": {"system": "Mus musculus", "assay": "Toxicity in mice after 12-19 days at a dose of 4 mg/kg/day; value is 17/9", "type": "functional"}, "L1210 [17]": {"system": "L1210", "assay": "cytotoxicity against L1210 cells", "type": "functional", "details": "Mus musculus, read-out: ID50 (the source's name)"}, "Mus musculus [18]": {"system": "Mus musculus", "assay": "Weight change on day 7 in L1210 Lymphoid Leukemia in mice at a dose of 2 mg/kg/day (qdx9)", "type": "functional", "outline": "as §2"}, "Mus musculus [19]": {"organism": "Mus musculus", "assay": "Percentage increase in life span after 17-22 days", "type": "functional", "outline": "as §1"}, "Mus musculus [20]": {"system": "Mus musculus", "assay": "Weight change on day 7 in L1210 Lymphoid Leukemia in mice at a dose of 4 mg/kg/day (qdX9)", "type": "functional", "outline": "as §2"}, "Mus musculus [21]": {"system": "Mus musculus", "assay": "Toxicity in mice after 15-17 days at a dose of 0.75 mg/kg/day; value is 17/8", "type": "functional"}, "Mus musculus [22]": {"system": "Mus musculus", "assay": "Toxicity in mice after 12-15 days at a dose of 0.25 mg/kg/day; value is 13/8", "type": "functional"}, "Mus musculus [23]": {"organism": "Mus musculus", "assay": "Percentage increase in life span after 12-15 days", "type": "functional", "outline": "as §1"}, "Mus musculus [24]": {"system": "Mus musculus", "assay": "Weight change on day 7 in L1210 Lymphoid Leukemia in mice at a dose of 30 mg/kg/day (qdx9)", "type": "functional", "outline": "as §2"}, "Mus musculus [25]": {"organism": "Mus musculus", "assay": "Percentage increase in life span after 15-17 days", "type": "functional", "outline": "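Male B6D2F1J mice (20–25 g) were inoculated i.p. with 10⁵ L1210 ascitic leukemia cells on day 0 and randomized into groups of 5. Drug in water at pH 7.5–8.0 was given i.p. from day 1 on qd×9, q2d×5 or b.i.d.×10 schedules. Weight change was recorded at day 7. %ILS = [(T/C) − 1]100, using median survival days; ≥25% counts as significant.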"}, "Mus musculus [26]": {"system": "Mus musculus", "assay": "Weight change on day 7 in L1210 Lymphoid Leukemia in mice at a dose of 40 mg/kg/day (qdx9)", "type": "functional", "outline": "as §3"}, "Mus musculus [27]": {"system": "Mus musculus", "assay": "Toxicity in mice after 13-20 days at a dose of 40 mg/kg/day; value is 19/9", "type": "functional"}, "Mus musculus [28]": {"system": "Mus musculus", "assay": "Toxicity in mice after 17-18 days at a dose of 30 mg/kg/day; value is 17/9", "type": "functional"}, "Mus musculus [29]": {"organism": "Mus musculus", "assay": "Percentage increase in life span after 13-20 days", "type": "functional", "outline": "as §1"}, "Mus musculus [30]": {"organism": "Mus musculus", "assay": "Percentage increase in life span after 17-18 days", "type": "functional", "outline": "as §1"}, "Mus musculus [31]": {"system": "Mus musculus", "assay": "Weight change on day 7 in L1210 Lymphoid Leukemia in mice at a dose of 20 mg/kg/day (qdx9)", "type": "functional", "outline": "as §2"}, "Mus musculus [32]": {"system": "Mus musculus", "assay": "Toxicity in mice after 15-17 days at a dose of 20 mg/kg/day; value is 16/9", "type": "functional"}, "L1210 [33]": {"system": "L1210", "assay": "Cytotoxicity against L1210 cells", "type": "functional", "details": "Mus musculus, read-out: ID50 (the source's name)"}, "Mus musculus [34]": {"system": "Mus musculus", "assay": "Toxicity in mice after 12-15 days at a dose of 10 mg/kg/day; value is 13/9", "type": "functional"}, "Mus musculus [35]": {"system": "Mus musculus", "assay": "Weight change on day 7 in L1210 Lymphoid Leukemia in mice at a dose of 10 mg/kg/day (qd x9)", "type": "functional", "outline": "as §2"}, "[36]": {"target": "T1, Dihydrofolate reductase (Mus musculus) (UniProt P00375)", "T1 sequence (whole entry)": "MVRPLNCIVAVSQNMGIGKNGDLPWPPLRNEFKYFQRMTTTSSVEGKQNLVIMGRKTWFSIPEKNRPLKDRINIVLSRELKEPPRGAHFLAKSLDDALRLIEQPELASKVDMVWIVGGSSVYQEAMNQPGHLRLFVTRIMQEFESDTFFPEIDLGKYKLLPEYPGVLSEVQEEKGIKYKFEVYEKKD", "assay": "Binding affinity to Dihydrofolate reductase of L1210/R71 using spectrophotometric assay", "outline": "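The enzyme was isolated from MTX-resistant L1210/R71 cultured cells and purified on MTX-agarose. The assay measured ΔA340 at 22 °C in 0.1 M Tris, pH 7.0, with 62 nM enzyme. Enzyme was preincubated 2 min with inhibitor and NADPH, and dihydrofolate was then added to start the reaction. ID₅₀ determined.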"}}, "note": "pIC50: −log10 of the molar value. “And” between values parts separate entries of the source, which are not always exact repeats. Identical values can stand only once."}
{"smiles": "CN(Cc1cnc2nc(N)nc(N)c2n1)c1ccc(C(=O)N[C@@H](CCC(=O)O)C(=O)O)cc1", "note": "[METHOTREXATE]", "values": [{"measurement": "ILS", "setting": "Mus musculus [1]", "value": 89, "unit": "%"}, {"measurement": "T/C", "setting": "Mus musculus [2]", "value": 16}, {"measurement": "ILS", "setting": "Mus musculus [3]", "value": 63, "unit": "%"}, {"measurement": "T/C", "setting": "Mus musculus [4]", "value": 20}, {"measurement": "Weight change", "setting": "Mus musculus [5]", "value": 11, "unit": "%"}, {"measurement": "T/C", "setting": "Mus musculus [6]", "value": 17}, {"measurement": "Weight change", "setting": "Mus musculus [7]", "value": 1, "unit": "%"}, {"measurement": "Weight change", "setting": "Mus musculus [8]", "value": 1, "unit": "%"}, {"measurement": "T/C", "setting": "Mus musculus [9]", "value": 16}, {"measurement": "ILS", "setting": "Mus musculus [10]", "value": "89% and 78%"}, {"measurement": "ILS", "setting": "Mus musculus [11]", "value": 133, "unit": "%"}, {"measurement": "Weight change", "setting": "Mus musculus [12]", "value": -2, "unit": "%"}, {"measurement": "Weight change", "setting": "Mus musculus [13]", "value": 8, "unit": "%"}, {"measurement": "T/C", "setting": "Mus musculus [14]", "value": 21}, {"measurement": "Weight change", "setting": "Mus musculus [15]", "value": 3, "unit": "%"}, {"measurement": "T/C", "setting": "Mus musculus [16]", "value": 17}, {"measurement": "pIC50", "setting": "L1210 [17]", "value": 7.70}, {"measurement": "Weight change", "setting": "Mus musculus [18]", "value": 6, "unit": "%"}, {"measurement": "ILS", "setting": "Mus musculus [19]", "value": 122, "unit": "%"}, {"measurement": "Weight change", "setting": "Mus musculus [20]", "value": -2, "unit": "%"}, {"measurement": "T/C", "setting": "Mus musculus [21]", "value": 17}, {"measurement": "T/C", "setting": "Mus musculus [22]", "value": 13}]}
{"smiles": "CN(Cc1cnc2nc(N)nc(N)c2n1)c1ccc(C(=O)NC(CCCCCC(=O)O)C(=O)O)cc1", "note": "(stereo unspecified)", "values": [{"measurement": "ILS", "setting": "Mus musculus [23]", "value": 44, "unit": "%"}, {"measurement": "Weight change", "setting": "Mus musculus [24]", "value": 9, "unit": "%"}, {"measurement": "ILS", "setting": "Mus musculus [25]", "value": 78, "unit": "%"}, {"measurement": "Weight change", "setting": "Mus musculus [26]", "value": 6, "unit": "%"}, {"measurement": "T/C", "setting": "Mus musculus [27]", "value": 19}, {"measurement": "T/C", "setting": "Mus musculus [28]", "value": 17}, {"measurement": "ILS", "setting": "Mus musculus [29]", "value": 111, "unit": "%"}, {"measurement": "ILS", "setting": "Mus musculus [30]", "value": 89, "unit": "%"}, {"measurement": "Weight change", "setting": "Mus musculus [31]", "value": 7, "unit": "%"}, {"measurement": "T/C", "setting": "Mus musculus [32]", "value": 16}, {"measurement": "pIC50", "setting": "L1210 [33]", "value": 8.20}, {"measurement": "T/C", "setting": "Mus musculus [34]", "value": 13}, {"measurement": "Weight change", "setting": "Mus musculus [35]", "value": 11, "unit": "%"}, {"measurement": "ID50", "setting": "[36]", "value": 35, "unit": "nM"}]}
